Reference: ChEMBL document CHEMBL3763093, “The molecular structure of thio-ether fatty acids influences PPAR-dependent regulation of lipid metabolism” (Bioorg Med Chem, 2016)
Activity calls are given as the source filed them. The rule behind the calls is not given here.

Columns and labels:
[1] = Effect on fatty acid composition in human myotubes assessed as intracellular PUFA n-3 level at 30 uM after 96 hrs (Rvb= 5.16%); type: functional
How it was run: (§1)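 Differentiated human myotubes (7 days) treated 96 h with 10 or 30 μM compound or DMSO 0.1% (two controls). Cells washed, harvested, lipids extracted and methylated (methanol, sulfuric acid, 90 °C, 1 h); FA methyl esters quantified by GC with C21:0 internal standard, peaks confirmed by standards and GC/MS; values as mol % of intracellular fatty acids.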

[2] = Effect on fatty acid composition in human myotubes assessed as change in intracellular SFA level at 30 uM after 96 hrs relative to DMSO control; type: functional; how it was run: as §1
[3] = target: T1, Peroxisome proliferator-activated receptor (Homo sapiens) (UniProt P37231+Q07869+Q03181); assay: Agonist activity at PPAR in human myotubes assessed as ANGPTL4 mRNA expression at 30 uM after 96 hrs by qPCR analysis relative to control
How it was run: (§2)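 Myotubes from satellite cells of abdominal muscle biopsies of healthy donors, differentiated 7 days, then exposed 96 h to test lipids (30 μM) vs DMSO 0.1%. Total RNA isolated (RIN ≥7), reverse transcribed, real-time PCR with gene-specific primers; expression expressed relative to DMSO control.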

[4] = target: T1, Peroxisome proliferator-activated receptor (Homo sapiens); assay: Agonist activity at PPAR in human myotubes assessed as FABP3 mRNA expression at 30 uM after 96 hrs by qPCR analysis relative to control; how it was run: as §2
[5] = Effect on fatty acid composition in human myotubes assessed as intracellular PUFA n-3 level at 10 uM after 96 hrs (Rvb= 5.16%); type: functional; how it was run: as §1
[6] = Effect on fatty acid composition in human myotubes assessed as intracellular TTA level at 30 uM after 96 hrs; type: functional; how it was run: as §1
[7] = Effect on total fatty acid level in human myotubes assessed as per mg of protein at 10 to 30 uM; type: ADME
[8] = Effect on fatty acid composition in human myotubes assessed as intracellular TTA level at 10 uM after 96 hrs; type: functional; how it was run: as §1
[9] = Effect on fatty acid composition in human myotubes assessed as intracellular PUFA n-9 level at 10 uM after 96 hrs (Rvb= 1.89%); type: functional; how it was run: as §1
[10] = Effect on fatty acid composition in human myotubes assessed as intracellular MUFA level at 30 uM after 96 hrs (Rvb= 49.95%); type: functional; how it was run: as §1
[11] = Effect on fatty acid composition in human myotubes assessed as intracellular dTTA level at 30 uM after 96 hrs; type: functional; how it was run: as §1
[12] = Effect on fatty acid composition in human myotubes assessed as intracellular SFA level at 30 uM after 96 hrs (Rvb= 31.41%); type: functional; how it was run: as §1
[13] = target: T1, Peroxisome proliferator-activated receptor (Homo sapiens); assay: Agonist activity at PPAR in human myotubes assessed as CD36 mRNA expression at 30 uM after 96 hrs by qPCR analysis relative to control; how it was run: as §2
[14] = Effect on fatty acid composition in human myotubes assessed as intracellular dTTA level at 10 uM after 96 hrs; type: functional; how it was run: as §1
[15] = Effect on fatty acid composition in human myotubes assessed as intracellular SFA level at 10 uM after 96 hrs (Rvb= 31.41%); type: functional; how it was run: as §1
[16] = Effect on fatty acid composition in human myotubes assessed as intracellular PUFA n-9 level at 30 uM after 96 hrs (Rvb= 1.89%); type: functional; how it was run: as §1
[17] = Effect on fatty acid composition in human myotubes assessed as intracellular PUFA n-6 level at 10 uM after 96 hrs (Rvb= 11.46%); type: functional; how it was run: as §1
Homo sapiens [18] = species: Homo sapiens; assay: Effect on intracellular [14C]oleic acid uptake in human myotubes at 10 to 30 uM preincubated for 96 hrs followed by substrate addition incubated for 4 hrs by liquid scintillation analysis; type: functional, cell-based
How it was run: (§3)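 Myotubes differentiated 7 days were pretreated 96 h with 10 or 30 μM compound, 10 nM GW501516 or DMSO 0.1%, then given [1-14C]oleic acid (0.5 μCi/mL, 100 μM) in DPBS with HEPES 10 mM and L-carnitine 1 mM, 4 h at 37 °C. Trapped CO2 and cell-associated label counted by scintillation; uptake = CO2 + CA; Bradford protein; % of DMSO basal; n = 8–15.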

[19] = Effect on fatty acid composition in human myotubes assessed as change in intracellular MUFA level at 30 uM after 96 hrs relative to DMSO control; type: functional; how it was run: as §1
[20] = Effect on fatty acid composition in human myotubes assessed as change in intracellular SFA level at 10 uM after 96 hrs relative to DMSO control; type: functional; how it was run: as §1
[21] = Effect on fatty acid composition in human myotubes assessed as change in intracellular MUFA level at 10 uM after 96 hrs relative to DMSO control; type: functional; how it was run: as §1
[22] = Effect on protein level in human myotubes at 10 to 30 uM; type: ADME
[23] = Effect on fatty acid composition in human myotubes assessed as intracellular PUFA n-6 level at 30 uM after 96 hrs (Rvb= 11.46%); type: functional; how it was run: as §1
[24] = target: T1, Peroxisome proliferator-activated receptor (Homo sapiens); assay: Agonist activity at PPAR in human myotubes assessed as CPT1A mRNA expression at 30 uM after 96 hrs by qPCR analysis relative to control; how it was run: as §2
[25] = Effect on fatty acid composition in human myotubes assessed as intracellular MUFA level at 10 uM after 96 hrs (Rvb= 49.95%); type: functional; how it was run: as §1
[26] = Effect on fatty acid composition in human myotubes assessed as intracellular SFA level at 30 uM after 96 hrs (Rvb= 36.16%); type: functional; how it was run: as §1
[27] = Effect on fatty acid composition in human myotubes assessed as intracellular PUFA n-6 level at 10 uM after 96 hrs (Rvb= 13.41%); type: functional; how it was run: as §1
[28] = Effect on fatty acid composition in human myotubes assessed as intracellular SFA level at 10 uM after 96 hrs (Rvb= 36.16%); type: functional; how it was run: as §1
[29] = Effect on fatty acid composition in human myotubes assessed as intracellular PUFA n-3 level at 30 uM after 96 hrs (Rvb= […]); type: functional; how it was run: as §1
[30] = Effect on fatty acid composition in human myotubes assessed as intracellular MUFA level at 10 uM after 96 hrs (Rvb= 41.04%); type: functional; how it was run: as §1
[31] = Effect on fatty acid composition in human myotubes assessed as intracellular MUFA level at 30 uM after 96 hrs (Rvb= 41.04%); type: functional; how it was run: as §1
[32] = Effect on fatty acid composition in human myotubes assessed as intracellular PUFA n-9 level at 30 uM after 96 hrs (Rvb= 1.78%); type: functional; how it was run: as §1
[33] = Effect on fatty acid composition in human myotubes assessed as intracellular PUFA n-9 level at 10 uM after 96 hrs (Rvb= 1.78%); type: functional; how it was run: as §1
[34] = Effect on fatty acid composition in human myotubes assessed as intracellular PUFA n-6 level at 30 uM after 96 hrs (Rvb= 13.41%); type: functional; how it was run: as §1
[35] = Effect on fatty acid composition in human myotubes assessed as intracellular PUFA n-3 level at 10 uM after 96 hrs (Rvb= 7.47%); type: functional; how it was run: as §1
Homo sapiens [36] = species: Homo sapiens; assay: Induction of fatty acid oxidation in human myotubes using [14C]oleic acid as substrate preincubated for 96 hrs followed by substrate addition incubated for 4 hrs by liquid scintillation analysis; type: functional; how it was run: as §3
[37] = Effect on fatty acid composition in human myotubes assessed as intracellular tTTA level at 10 uM after 96 hrs; type: functional; how it was run: as §1
[38] = Effect on fatty acid composition in human myotubes assessed as intracellular tTTA level at 30 uM after 96 hrs; type: functional; how it was run: as §1

| Compound | Activity [4] | Activity [13] | Activity [2] | Activity [6] | Activity [7] | Activity [8] | Activity [11] | Activity [14] | Activity (Homo sapiens [18]) | Activity [19] | Activity [20] | Activity [21] | Activity [22] | Activity [26] | Activity [27] | Activity [28] | Activity [29] | Activity [30] | Activity [31] | Activity [32] | further results |
| --- | --- | --- | --- | --- | --- | --- | --- | --- | --- | --- | --- | --- | --- | --- | --- | --- | --- | --- | --- | --- | --- |
| CCCCCCCCCCCCCCSCC(=O)OC[C@@H](O)CO | Active | Active | -38.1% | 20.04 mol% | Non-toxic | 7.17 mol% | 0.91 mol% | 0.49 mol% | inactive | -19.4% | -18.5% | -6.4% | Non-toxic | 22.3 mol% | 14.15 mol% | 29.36 mol% | 8.21 mol% | 38.46 mol% | 33.11 mol% | 1.68 mol% | Activity [3]: Active; Activity (Homo sapiens [36]): Dose-dependent effect; Activity [33]: 1.81 mol%; Activity [34]: 13.63 mol%; Activity [35]: 8.42 mol%; Activity [24]: Active |
| CCCCCCC#CCCCCCCSCC(=O)O | Active | Active | 0.7% | 0.32 mol% | Non-toxic | 0.06 mol% | – | – | inactive | -21.3% | 2.2% | -11.6% | Non-toxic | 36.3 mol% | 13.93 mol% | 38.85 mol% | 7.09 mol% | 36.3 mol% | 32.32 mol% | 0.87 mol% | fold change (FC) [3]: 35; Activity [37]: 3.01 mol%; Activity [38]: 11.34 mol%; Activity [33]: 1.32 mol%; Activity [34]: 11.63 mol%; Activity [35]: 8.41 mol%; fold change (FC) [24]: < 10 |
| CCCCCCC#CCCCCCCSCC(=O)OC[C@@H](O)COP(=O)([O-])OCC[N+](C)(C)C | Active | Active | 4.5% | 1.02 mol% | Non-toxic | 0.43 mol% | – | – | inactive | -13.1% | 0.7% | -21.3% | Non-toxic | – | – | – | – | – | – | – | Activity [1]: 5.68 mol%; fold change (FC) [3]: 25; Activity (Homo sapiens [36]): Dose-dependent effect; Activity [37]: 2.16 mol%; Activity [5]: 5.18 mol%; Activity [9]: 1.48 mol%; Activity [10]: 40.64 mol%; Activity [38]: 4.15 mol%; Activity [12]: 33.52 mol%; Activity [15]: 32.02 mol%; Activity [16]: 1.41 mol%; Activity [17]: 12.4 mol%; Activity [23]: 13.42 mol%; fold change (FC) [24]: < 7; Activity [25]: 46.19 mol% |
| CCCCCCCCCCCCCCSCC(=O)OC[C@@H](O)COP(=O)([O-])OCC[N+](C)(C)C | – | – | -34.6% | 19.51 mol% | Non-toxic | 7.99 mol% | 0.91 mol% | 0.76 mol% | inactive | -19.3% | -16.3% | -9.6% | Non-toxic | 23.57 mol% | 13.96 mol% | 30.15 mol% | 7.56 mol% | 37.12 mol% | 33.15 mol% | 1.97 mol% | Activity (Homo sapiens [36]): Dose-dependent effect; Activity [33]: 2.21 mol%; Activity [34]: 13.2 mol%; Activity [35]: 7.68 mol% |

Further lines, with some results ahead:

| Activity [4] | Activity [13] | Compound | Activity [2] | Activity [6] | Activity [7] | Activity [8] | Activity [11] | Activity [14] | Activity (Homo sapiens [18]) | Activity [19] | Activity [20] | Activity [21] | Activity [22] | Activity [26] | Activity [27] | Activity [28] | Activity [29] | Activity [30] | Activity [31] | Activity [32] | further results |
| --- | --- | --- | --- | --- | --- | --- | --- | --- | --- | --- | --- | --- | --- | --- | --- | --- | --- | --- | --- | --- | --- |
| Active | Active | CCCCCC/C=C\CCCCCCSCC(=O)OC[C@H](COP(=O)([O-])OCC[N+](C)(C)C)OC(=O)CSCCCCCC/C=C\CCCCCC | 4.5% | 0.4 mol% | Non-toxic | 0.01 mol% | 6.08 mol% | 1.87 mol% | inactive | -13.1% | 2.7% | -3.6% | Non-toxic | – | – | – | – | – | – | – | Activity [1]: 4.63 mol%; Activity [3]: Active; Activity [5]: 4.74 mol%; Activity [9]: 1.53 mol%; Activity [10]: 43.41 mol%; Activity [12]: 32.82 mol%; Activity [15]: 32.26 mol%; Activity [16]: 1.42 mol%; Activity [17]: 11.29 mol%; Activity [23]: 11.45 mol%; Activity [24]: Active; Activity [25]: 48.17 mol% |
| inactive | inactive | CCCCCCCCCCCCCCSCC(=O)OC[C@H](COP(=O)([O-])OCC[N+](C)(C)C)OC(=O)CSCCCCCCCCCCCCCC [PHOSPHATIDYLCHOLINE] | -11.8% | 5.9 mol% | Non-toxic | 5.5 mol% | 0.34 mol% | 0.17 mol% | inactive | -4.4% | -2.5% | -8.8% | Non-toxic | 31.79 mol% | 12.71 mol% | 35.14 mol% | 7.3 mol% | 37.48 mol% | 39.28 mol% | 1.95 mol% | Activity [3]: inactive; Activity [33]: 1.88 mol%; Activity [34]: 13.31 mol%; Activity [35]: 6.98 mol%; Activity [24]: inactive |
